This note sets out measurements from ChEMBL document CHEMBL1122148, “Affinity therapeutics. 1. Selective incorporation of 2-thiouracil derivatives in murine melanomas. Cytostatic activity of 2-thiouracil arotinoids, 2-thiouracil retinoids, arotinoids, and retinoids” (1982).

Assay [1] has as its system S91. The assay can be described thus: Growth inhibition of Cloudman S91 Melanoma cells at 1 uM drug concentration; values are per cent of control. Particulars: Mus musculus.
Assay [2] concerns S91. The assay can be described thus: Growth inhibition of Cloudman S91 Melanoma cells at 10 uM drug concentration; values are per cent of control. As to conditions: Mus musculus.
The subject of assay [3] is Mus musculus. Kind of assay: Harding Passey melanoma tumor and organ incorporation of radioactivity 48 hr after 2.2 microCi dose injected intramuscularly in mouse eye. The format is functional. An outline of the steps: (§1)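 Harding Passey melanoma tissue (strongly melanized) was minced, and the brei was implanted subcutaneously into the right flank of DBA/2 mice. Tumors reached about 6×7 mm by 2 weeks. The ³⁵S-labelled thiouracil was injected intramuscularly into the right thigh, and animals were killed 48 h later. Four samples were taken per tumor and one per organ. Tissue was solubilized at 37 °C for 16 h, bleached, and scintillation-counted. Results are radioactivity per mg wet weight.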

Assay [4] concerns Mus musculus. The assay can be described thus: Cloudman S 91 melanoma tumor and organ incorporation of radioactivity 48 h after 2.2 microCi dose injected intramuscularly in mouse eye. In kind it is functional. An outline of the steps: (§2)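 Cloudman S 91 cells in culture (3×10^6) were implanted subcutaneously into the right flank of DBA/2 mice. After 2 weeks the tumors were about 6×7 mm. The ³⁵S-labelled thiouracil was given intramuscularly into the right thigh, and mice were killed 48 h later. Four samples were taken per tumor and one per organ. Tissue was solubilized at 37 °C for 16 h, bleached, and counted by liquid scintillation. Results are radioactivity per mg wet weight.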

Assay [5] relates to Mus musculus. The assay can be described thus: Cloudman S 91 melanoma tumor and organ incorporation of radioactivity 48 hr after 2.2 microCi dose injected intramuscularly in mouse kidney. In kind it is functional. Summed up: as §2
In assay [6] the test system is Mus musculus. The assay can be described thus: Harding Passey melanoma tumor and organ incorporation of radioactivity 48 hr after 2.2 microCi dose injected intramuscularly in mouse kidney. The format is functional. An outline of the steps:
as §1

Assay [7] deals with Mus musculus. Kind of assay: Harding Passey melanoma tumor and organ incorporation of radioactivity 48 hr after 2.2 microCi dose injected intramuscularly in mouse liver. The format is functional. Summed up: as §1
Assay [8] deals with Mus musculus. Kind of assay: Harding Passey melanoma tumor and organ incorporation of radioactivity 48 hr after 2.2 microCi dose injected intramuscularly in mouse lung. In kind it is functional. An outline of the steps:
as §1

The test system of assay [9] is Mus musculus. The assay can be described thus: Harding Passey melanoma tumor and organ incorporation of radioactivity 48 hr after 2.2 microCi dose injected intramuscularly in mouse spleen. The format is functional. An outline of the steps: as §1
Assay [10] concerns Mus musculus. The assay can be described thus: Cloudman S 91 melanoma tumor and organ incorporation of radioactivity 48 hr after 2.2 microCi dose injected intramuscularly in mouse liver. The format is functional. An outline of the steps:
as §2

Assay [11] has as its system Mus musculus. The assay can be described thus: Cloudman S 91 melanoma tumor and organ incorporation of radioactivity 48 hr after 2.2 microCi dose injected intramuscularly in mouse lung. The format is functional. Summed up: as §2
The test system of assay [12] is Mus musculus. Kind of assay: Cloudman S 91 melanoma tumor and organ incorporation of radioactivity 48 hr after 2.2 microCi dose injected intramuscularly in mouse spleen. The format is functional. An outline of the steps:
as §2

Assay [13] has as its system Mus musculus. The assay can be described thus: Cloudman S 91 melanoma tumor and organ incorporation of radioactivity 48 hr after 2.2 microCi dose injected intramuscularly in mouse tumor. In kind it is functional. An outline of the steps: as §2
Assay [14] has as its system Mus musculus. The assay can be described thus: Harding Passey melanoma tumor and organ incorporation of radioactivity 48 hr after 2.2 microCi dose injected intramuscularly in mouse tumor. The format is functional. An outline of the steps: as §1
Assay [15] concerns Mus musculus. The assay can be described thus: Cloudman S 91 melanoma tumor and organ incorporation of radioactivity 48 hr after 1.4 microCi dose injected intramuscularly in mouse eye. In kind it is functional. Summed up: as §2
Assay [16] concerns Mus musculus. The assay can be described thus: Cloudman S 91 melanoma tumor and organ incorporation of radioactivity 48 hr after 1.4 microCi dose injected intramuscularly in mouse kidney. The format is functional. An outline of the steps:
as §2

For assay [17], the system named is Mus musculus. Kind of assay: Cloudman S 91 melanoma tumor and organ incorporation of radioactivity 48 hr after 1.4 microCi dose injected intramuscularly in mouse liver. In kind it is functional. Summed up:
as §2

Assay [18] deals with Mus musculus. The assay can be described thus: Cloudman S 91 melanoma tumor and organ incorporation of radioactivity 48 h after 1.4 microCi dose injected intramuscularly in mouse lung. In kind it is functional. Summed up:
as §2

The test system of assay [19] is Mus musculus. The assay can be described thus: Cloudman S 91 melanoma tumor and organ incorporation of radioactivity 48 hr after 1.4 microCi dose injected intramuscularly in mouse spleen. The format is functional. An outline of the steps:
as §2

The subject of assay [20] is Mus musculus. Kind of assay: Harding Passey melanoma tumor and organ incorporation of radioactivity 48 hr after 1.4 microCi dose injected intramuscularly in mouse tumor. The format is functional. Summed up:
as §1

Assay [21] deals with Mus musculus. Kind of assay: Cloudman S 91 melanoma tumor and organ incorporation of radioactivity 48 hr after 1.4 microCi dose injected intramuscularly in mouse tumor. The format is functional. Summed up:
as §2

For assay [22], the system named is Mus musculus. Kind of assay: Harding Passey melanoma tumor and organ incorporation of radioactivity 48 hr after 1.4 microCi dose injected intramuscularly in mouse eye. The format is functional. Summed up:
as §1

The test system of assay [23] is Mus musculus. Kind of assay: Harding Passey melanoma tumor and organ incorporation of radioactivity 48 hr after 1.4 microCi dose injected intramuscularly in mouse kidney. In kind it is functional. Summed up:
as §1

For assay [24], the system named is Mus musculus. The assay can be described thus: Harding Passey melanoma tumor and organ incorporation of radioactivity 48 hr after 1.4 microCi dose injected intramuscularly in mouse liver. The format is functional. Summed up: as §1
For assay [25], the system named is Mus musculus. The assay can be described thus: Harding Passey melanoma tumor and organ incorporation of radioactivity 48 hr after 1.4 microCi dose injected intramuscularly in mouse lung. The format is functional. Summed up:
as §1

For assay [26], the system named is Mus musculus. Kind of assay: Harding Passey melanoma tumor and organ incorporation of radioactivity 48 hr after 1.4 microCi dose injected intramuscularly in mouse spleen. In kind it is functional. An outline of the steps:
as §1

In assay [27] the test system is Mus musculus. Kind of assay: Harding Passey melanoma tumor and organ incorporation of radioactivity 48 hr after 5.1 microCi dose injected intramuscularly in mouse spleen. In kind it is functional. Summed up:
as §1

The test system of assay [28] is Mus musculus. The assay can be described thus: Harding Passey melanoma tumor and organ incorporation of radioactivity 48 hr after 5.1 microCi dose injected intramuscularly in mouse tumor. In kind it is functional. Summed up:
as §1

Assay [29] relates to Mus musculus. The assay can be described thus: Harding Passey melanoma tumor and organ incorporation of radioactivity 48 hr after 5.1 microCi dose injected intramuscularly in mouse kidney. The format is functional. Summed up:
as §1

For assay [30], the system named is Mus musculus. Kind of assay: Harding Passey melanoma tumor and organ incorporation of radioactivity 48 hr after 5.1 microCi dose injected intramuscularly in mouse liver. In kind it is functional. An outline of the steps:
as §1

Assay [31] has as its system Mus musculus. The assay can be described thus: Harding Passey melanoma tumor and organ incorporation of radioactivity 48 hr after 5.1 microCi dose injected intramuscularly in mouse eye. In kind it is functional. Summed up:
as §1

Assay [32] has as its system Mus musculus. The assay can be described thus: Harding Passey melanoma tumor and organ incorporation of radioactivity 48 hr after 5.1 microCi dose injected intramuscularly in mouse lung. In kind it is functional. Summed up: as §1

In the case of `N#CSCCCCc1cnc(S)nc1O`, the level, % of control at 1 µM in the assay on S91 [1] is 93%. In addition, in the assay on S91 [2], the level, % of control at 10 µM worked out at 100%.
Taken in the same sequence, the figures for `O=Cc1ccc(C(=O)OCCCCc2cnc(S)nc2O)cc1` were 118% and 98%.
In the same order, the values of `C/C=C/C=C/C(=O)OCCCCc1cnc(S)nc1O` are 139% and 94%.
Take `OCCCCc1cnc(S)nc1O`: the Activity is on record as 2.6 c.p.m. min-1 mg-1 in the assay with Mus musculus [3]; 2.7 c.p.m. min-1 mg-1 in the assay with Mus musculus [4]; 8 c.p.m. min-1 mg-1 in the assay with Mus musculus [5]; 26.1 c.p.m. min-1 mg-1 in the assay with Mus musculus [6]; 8.8 c.p.m. min-1 mg-1 in the assay with Mus musculus [7]; 4 c.p.m. min-1 mg-1 in the assay on Mus musculus [8]. Besides, the Activity in the assay on Mus musculus [9] is reported as 1.5 c.p.m. min-1 mg-1; with Mus musculus [10], 6.1 c.p.m. min-1 mg-1; with Mus musculus [11] it was 3 c.p.m. min-1 mg-1; in the assay on Mus musculus [12], 1.5 c.p.m. min-1 mg-1; in the assay on Mus musculus [13], 7.6 c.p.m. min-1 mg-1; in the assay on Mus musculus [14], 24.8 c.p.m. min-1 mg-1. In the assay on S91 [1], this compound showed a level, % of control at 1 µM of 81%. Further, in the assay with S91 [2], the level, % of control at 10 µM came out at 82%.
Compound `O=C1CCCC/C1=C/CCCc1cnc(S)nc1O` displayed a level, % of control at 1 µM in the assay with S91 [1] of 87%. Further, the level, % of control at 10 µM with S91 [2] came out at 89%.
Taken in the same sequence, the figures for `CC(=O)OCCCCc1cnc(S)nc1O` were 90% and 94%.
Taken in the same sequence, the figures for `CCOC(=O)c1ccc(/C=C(\C)c2ccc3c(c2)CCCC3)cc1` were 81% and 97%.
Turning to `C/C(=C\c1ccc(C(=O)OCCCCc2cnc(S)nc2O)cc1)c1ccc2c(c1)CCCC2`, the Activity with Mus musculus [15] worked out at 1.8 c.p.m. min-1 mg-1; in the assay with Mus musculus [16], 4.5 c.p.m. min-1 mg-1; with Mus musculus [17], 6.1 c.p.m. min-1 mg-1; in the assay on Mus musculus [18] it was 3.2 c.p.m. min-1 mg-1; in the assay on Mus musculus [19], 1.7 c.p.m. min-1 mg-1; with Mus musculus [20] it was 10.6 c.p.m. min-1 mg-1. The Activity with Mus musculus [21] is 4.4 c.p.m. min-1 mg-1; in the assay on Mus musculus [22], 1.9 c.p.m. min-1 mg-1; with Mus musculus [23], 6.6 c.p.m. min-1 mg-1; with Mus musculus [24], 9.9 c.p.m. min-1 mg-1; in the assay on Mus musculus [25], 3.7 c.p.m. min-1 mg-1; in the assay on Mus musculus [26], 1.2 c.p.m. min-1 mg-1. The level, % of control at 1 µM in the assay with S91 [1] came out at 78%. This compound also yielded a level, % of control at 10 µM in the assay on S91 [2] of 103%.
Take `O=Cc1ccc(C(=O)OCCc2cnc(S)nc2O)cc1`: the level, % of control at 1 µM with S91 [1] worked out at 82%. The level, % of control at 10 µM with S91 [2] was 83%.
In the same order, the values of `C/C(=C\c1ccc(C(=O)OCCCCc2cnc(S)nc2O)cc1)c1ccc2c(c1)C(C)(C)CCC2(C)C` are 146% and 84%.
In turn, `CC1=C(/C=C/C(C)=C/C=C/C(C)=C/C(=O)OCCCCc2cnc(S)nc2O)C(C)(C)CCC1` yielded a level, % of control at 1 µM with S91 [1] of 73%.
`C/C(=C\c1ccc(C(=O)O)cc1)c1ccc2c(c1)C(C)(C)CCC2(C)C` gave a level, % of control at 1 µM in the assay on S91 [1] of 122%. The compound further came in with a level, % of control at 10 µM in the assay with S91 [2] of 98%.
Taken in the same sequence, the figures for `CC(O)Cc1cnc(S)nc1O` (configuration not stated) were 134% and 106%.
Taken in the same sequence, the figures for `Oc1nc(S)ncc1CCCCBr` were 109% and 100%.
`CCOC(=O)c1ccc(/C=C(\C)c2ccc3c(c2)C(C)(C)CCC3(C)C)cc1` [AROTINOID] yielded a level, % of control at 1 µM in the assay with S91 [1] of 134%. For the same compound, the level, % of control at 10 µM with S91 [2] was found to be 98%.
On to `O=c1cc[nH]c(=S)[nH]1` [THIOURACIL], for which the Activity is recorded as 2.7 c.p.m. min-1 mg-1 with Mus musculus [27]; 153.3 c.p.m. min-1 mg-1 in the assay with Mus musculus [28]; 22.3 c.p.m. min-1 mg-1 with Mus musculus [29]; 20.5 c.p.m. min-1 mg-1 in the assay on Mus musculus [30]; 23.1 c.p.m. min-1 mg-1 in the assay on Mus musculus [31]; 4.7 c.p.m. min-1 mg-1 with Mus musculus [32]. In the assay with S91 [1], this compound registered a level, % of control at 1 µM of 97%. The level, % of control at 10 µM in the assay with S91 [2] was found to be 97%.
`CC1=C(/C=C/C(C)=C/C=C/C(C)=C/C(=O)O)C(C)(C)CCC1` [TRETINOIN] had a level, % of control at 1 µM in the assay on S91 [1] of 11%.
